Laboratory results reported in ChEMBL document CHEMBL5104115, “Design, synthesis of novel triptolide-glucose conjugates targeting glucose Transporter-1 and their selective antitumor effect” (Eur J Med Chem, 2022).

Experiments:
[1] = tested on: HT-29; test: Cytotoxicity against human HT-29 cells incubated for 72 hrs by MTT assay; type: functional, cell-based; settings: HT-29, 72 h
Summary of the method: (§1)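 Cells seeded at 4000/well, incubated overnight, then exposed to a range of concentrations, or DMSO vehicle, for 72 h. MTT (5 mg/mL solution) added for 4 h and formazan dissolved in DMSO. Absorbance read at 570 nm, and IC50 derived from the curves. Tumor lines were grown in RPMI 1640; HUVEC, HaCaT and LO2 were grown in DMEM, each with 10% FBS at 37 °C and 5% CO2.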

[2] = Toxicity in BALB/c nude mouse xenografted with human NCI-H1975 cells assessed as loss of body weight at 1 to 2 mg/kg administered ip, qd for 2 weeks measured every 3 days; settings: in vivo, 336 h
[3] = Drug distribution in NCI-H1975 tumor bearing nude mouse model assessed as tumor to heart ratio of triptolide metabolite at 2 mg/kg, iv by LC-MS analysis; type: ADME, organism-based; settings: in vivo
Summary of the method: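 NCI-H1975 xenograft mice, tumors about 500 mm3, 3 per group, fasted 12 h with water available. Given 2 mg/kg iv and sacrificed 1 h later. Heart, liver, lung, kidney and tumor weighed and flash-frozen. 1.0 g tissue homogenized in 2.0 mL saline, methanol-precipitated, reconstituted. Parent, triptolide succinate and triptolide measured by LC-MS; tumor/organ ratios calculated.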

[4] = tested on: NCI-H1975; test: Cytotoxicity against human NCI-H1975 cells transfected with OE V overexpressing Glut1assessed as decrease in cell viability incubated for 72 hrs by MTT assay; type: functional, cell-based; settings: NCI-H1975, 72 h
Summary of the method: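 Stable Glut-1 knockdown (KD1, KD2, vector KD V) or overexpression (OE, vector OE V) NCI-H1975 cells made by 12 h lentiviral infection, 72 h culture, then 14 days puromycin selection; Glut-1 confirmed by Western blot. Cells seeded at 4000/well overnight, dosed over a concentration range or DMSO for 72 h. MTT read at 570 nm; IC50 from ≥3 replicates.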

[5] = tested on: HCT-116; test: Cytotoxicity against human HCT-116 cells incubated for 72 hrs by MTT assay; type: functional, cell-based; settings: HCT-116, 72 h; summary of the method: as §1
[6] = tested on: NCI-H460; test: Induction of apoptosis in human NCI-H460 cells assessed as early apoptotic cells at 1 uM measured after 48 hrs by Annexin V-FITC/PI staining method (reference value: 3.26%); type: functional
[7] = tested on: NCI-H1975; test: Antitumor activity against human NCI-H1975 cells xenografted in BALB/c nude mouse assessed as tumor growth inhibition at 1 mg/kg, ip, qd for 2 weeks relative to control; settings: NCI-H1975, 336 h, read-out: TGI

With `CC(C)[C@]12O[C@H]1[C@@H]1O[C@]13[C@]1(O[C@H]1C[C@H]1C4=C(CC[C@@]13C)C(=O)OC4)[C@@H]2OC(=O)CCC(=O)O[C@H]1C(O)O[C@H](CO)[C@@H](O)[C@@H]1O` (some centres not stated) the IC50 [1] was 2190 nM, the Activity [2] was “Non-Toxic” and the Ratio [3] was 7.3. It also gave an IC50 [4] of 5270 nM, an IC50 [5] of 1950 nM and an Activity [6] of 7.09%. It also gave an inhibition in vivo at 1 mg/kg [7] of 75.4%.
